This passage reports Activity and IC50 results from ChEMBL document CHEMBL4811253, “Flavonoid-triazolyl hybrids as potential anti-hepatitis C virus agents: Synthesis and biological evaluation” (Eur J Med Chem, 2021).

One data set concerns Huh-7. Briefly: Cytotoxicity against human Huh7 cells assessed as reduction in cell viability at 100 ug/ml incubated for 72 hrs by XTT assay. The data set is classed as cell-based. Conditions: huh-7, 72 h, dose 100 µg/ml. Put shortly: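 Huh7 cells (1 × 10⁴/well) seeded overnight, exposed to compound at 100 µg/mL for 72 h; viability by XTT (Cell Proliferation Kit II) per the kit instructions. Cells grown in DMEM with 10% FBS, 37 °C, 5% CO₂.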
(Formazan colour is commonly taken as a measure of viable cells.)

Data set [1] has as its system Hepatitis C virus. Briefly: Antiviral activity against HCV JFH-1 infected in Huh7 cells overexpressing mCherry-NLS-IPS protein at 100 ug/ml pre-infected with virus for 6 hrs followed by compound addition for 72 hrs by fluorescence assay. The data set is classed as functional, organism-based. The note with it: Hepacivirus hominis, Huh-7, dose 100.0 µg/ml. Put shortly: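 Huh7 cells carrying mCherry-NLS-IPS were made by transducing them with a recombinant virus from 293T cells (VSV-G, Pol and mCherry-NLS-IPS1 plasmids). These cells were seeded at 5×10⁴ per well overnight in DMEM with 10% FBS at 37 °C and 5% CO₂, then infected with HCV JFH1 (MOI 1) for 6 h. After washing they were cultured with compound for 72 h, with sofosbuvir as positive control. The readout was microscopic imaging of red fluorescence shifting from cytoplasm to nucleus after NS3/4A cleavage.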

Data set [2] concerns Hepatitis C virus. Briefly: Antiviral activity against HCV JFH-1 in Huh7 cells infected with supernatant from 72 hrs at 100 ug/ml compound treated Huh7 cells with HCV JFH-1 infection assessed as inhibition of HCV progeny virus production by measuring viral RNA level measured after 48 hrs post re-infection by RT-PCR analysis. The data set is classed as functional, organism-based. Conditions: Hepacivirus hominis, Huh-7, dose 100.0 µg/ml, time 120.0 hrs. The procedure, abridged: (§1)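 Huh7 cells (1 × 10⁴/well, overnight) infected with HCV at MOI 0.1 for 6 h, virus washed out, then compound for 72 h (single 100 µg/mL screen; or 1, 3, 10, 30 µM dose series). Supernatant used to reinfect fresh Huh7 cells; 48 h later total RNA column-extracted and HCV RNA quantified by real-time RT-PCR. IFNa 10 U/mL as reference.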

In data set [3] the test system is Hepatitis C virus. Briefly: Antiviral activity against HCV JFH-1 in Huh7 cells assessed as reduction in NS3 protein expression by Western blotting analysis. The data set is classed as functional, organism-based. Conditions: Hepacivirus hominis, Huh-7, dose 1-100 µM. Put shortly:
(§2)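 Huh7 cells treated with compound at 1, 10 and 100 µM (concentrations as stated in text). Lysates in RIPA buffer, heated with Laemmli buffer at 95 °C for 10 min. Western blot probed with anti-NS3 (1/1000), anti-Core (1/3000) and anti-GAPDH (1/1000), HRP secondary antibodies, chemiluminescence detection.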
(In general: Immunoblotting shows a protein as a band on a membrane.)

Data set [4] has as its system Hepatitis C virus. Description: Antiviral activity against HCV JFH-1 in Huh7 cells assessed as reduction in HCV core protein expression by Western blotting analysis. The data set is classed as functional, organism-based. The note with it: Hepacivirus hominis, Huh-7, dose 1-100 µM. The procedure, abridged: as §2
Data set [5] deals with Hepatitis C virus. Description: Antiviral activity against HCV JFH-1 in Huh7 cells infected with supernatant from 3 days compound treated Huh7 cells with HCV JFH-1 infection assessed as reduction in HCV production by measuring viral RNA level measured after 48 hrs post re-infection by RT-PCR analysis. The class given is functional, organism-based. The note with it: for Activity: Hepacivirus hominis, Huh-7, time 3.0 day; for IC50: JFH-1, Huh-7. The procedure, abridged: as §1

The subject of data set [6] is Hepatitis C virus. Briefly: Antiviral activity against HCV JFH-1 in Huh7 cells infected with supernatant from 3 days at 30 uM of compound treated Huh7 cells with HCV JFH-1 infection assessed as reduction in HCV production by measuring viral RNA level measured after 48 hrs post re-infection by RT-PCR analysis. The class given is functional, organism-based. The note with it: Hepacivirus hominis, Huh-7, time 120.0 hrs. Put shortly: as §1

In data set [7] the test system is Hepatitis C virus. Briefly: Antiviral activity against HCV JFH-1 infected in Huh7 cells assessed as inhibition of HCV replication at 10 uM after 72 hrs by luciferase reporter gene assay. The class given is functional, organism-based. The note with it: Hepacivirus hominis, Huh-7. The procedure, abridged: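 Huh7 cells transfected with subgenomic JFH1 replicon carrying luciferase (SGR-Luc-JFH1), then treated with compound; luciferase activity in cell extracts read after 72 h.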
(A reporter such as luciferase makes a cellular process visible.)

Data set [8] deals with Hepatitis C virus. Briefly: Antiviral activity against HCV pseudo-particle infected in human Huh-7 cells assessed as inhibition of viral entry at 10 uM incubated for 24 hrs prior to infection and measured after 48 hrs post infection by bright Glo-luciferase reporter gene assay. The data set is classed as functional, Hepacivirus hominis, JFH-1. On the set-up: scale not given: the % may be the effect or the level left. Put shortly:
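Huh-7 cells (5 × 10³/well) pretreated with compound for 24 h, then infected with HCV pseudoparticles. Virus and compound washed out after 6 h of infection. Luciferase read with Bright-Glo reagent 48 h later.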

The subject of data set [9] is Hepatitis C virus. Description: Antiviral activity against wild-type HCV infected in human Huh-7 cells assessed as inhibition of viral entry at 10 uM incubated for 24 hrs prior to infection and measured after 48 hrs post infection by RT-PCR. Conditions: Hepacivirus hominis, JFH-1.

The structures appear in SMILES notation. The source made the active and inactive calls. The rule behind the calls is not given here.

Turning to `Cn1cc(COc2ccc3c(c2)OC(c2ccc4c(c2)C=CC(C)(C)O4)CC3=O)nn1` (stereo not drawn), the Activity entry in the data set with Huh-7 is on record as “Non-Toxic”.

Regarding `Cc1ccc(Cn2cc(COc3ccc4c(c3)OC(c3ccc5c(c3)C=CC(C)(C)O5)CC4=O)nn2)cc1` (stereo not drawn), in the data set with Huh-7, the Activity entry is “Non-Toxic”.

For `CCn1cc(COc2ccc3c(c2)OC(c2ccc4c(c2)C=CC(C)(C)O4)CC3=O)nn1` (stereo not drawn), the Activity result in the data set with Huh-7 is given as “Non-Toxic”.

In the case of `CCCCCn1cc(COc2ccc3c(c2)OC(c2ccc4c(c2)C=CC(C)(C)O4)CC3=O)nn1` (stereo not drawn), the Activity entry in the data set with Huh-7 is listed as “Non-Toxic”. In addition, the result in the data set with Hepatitis C virus [1] and in the data set with Hepatitis C virus [2] was Active.

With `CC1(C)C=Cc2cc(C3CC(=O)c4ccc(OCc5cn(Cc6ccncc6)nn5)cc4O3)ccc2O1` (stereo not drawn), the Activity entry in the data set on Huh-7 is recorded as “Toxic”.

For `CC1(C)C=Cc2cc(C3CC(=O)c4ccc(O)cc4O3)ccc2O1` (stereo not drawn), in the data set on Huh-7, the Activity entry is given as “Non-Toxic”.

As to `CC1(C)C=Cc2cc(C3CC(=O)c4ccc(OCc5cn(Cc6ccccc6F)nn5)cc4O3)ccc2O1` (stereo not drawn), the Activity entry in the data set on Huh-7 is listed as “Non-Toxic”.

For the compound `COc1cc(Cn2cc(COc3ccc4c(c3)OC(c3ccc5c(c3)C=CC(C)(C)O5)CC4=O)nn2)cc(OC)c1` (stereo not drawn), the Activity entry in the data set with Huh-7 was “Non-Toxic”.

In the case of `CC1(C)C=Cc2cc(C3CC(=O)c4ccc(OCc5cn(Cc6ccccc6)nn5)cc4O3)ccc2O1` (stereo not drawn), the Activity entry with Huh-7 is on record as “Toxic”.

Take `CC1(C)C=Cc2cc(C3CC(=O)c4ccc(OCc5cn(Cc6cc(Cl)cc(Cl)c6)nn5)cc4O3)ccc2O1` (stereo not drawn): the Activity result with Huh-7 is “Non-Toxic”.

In the case of `COc1cccc(Cn2cc(COc3ccc4c(c3)OC(c3ccc5c(c3)C=CC(C)(C)O5)CC4=O)nn2)c1` (stereo not drawn), the Activity entry in the data set with Huh-7 is on record as “Non-Toxic”.

As for `CCCCn1cc(COc2ccc3c(c2)OC(c2ccc4c(c2)C=CC(C)(C)O4)CC3=O)nn1` (stereo not drawn), the Activity entry in the data set on Huh-7 is recorded as “Non-Toxic”.

Consider `CC1(C)C=Cc2cc(C3CC(=O)c4ccc(OCc5cn(Cc6cccc(F)c6)nn5)cc4O3)ccc2O1` (stereo not drawn), for which the Activity entry with Huh-7 was “Non-Toxic”.

Regarding `CC1(C)C=Cc2cc(C3CC(=O)c4ccc(OCc5cn(Cc6ccc(Br)cc6)nn5)cc4O3)ccc2O1` (stereo not drawn), the Activity entry is “Non-Toxic” in the data set with Huh-7, “Dose-Dependent Effect” in the data set on Hepatitis C virus [3] and “Dose-Dependent Effect” in the data set with Hepatitis C virus [4]. Besides, the result in the data set on Hepatitis C virus [1] and with Hepatitis C virus [2] was Active.

Consider `CC1(C)C=Cc2cc(C3CC(=O)c4ccc(OCc5cn(Cc6ccc([N+](=O)[O-])cc6)nn5)cc4O3)ccc2O1` (stereo not drawn), for which the Activity result with Huh-7 is “Non-Toxic”.

The term IC50 denotes the midpoint of a concentration-inhibition curve. With `CC1(C)C=Cc2cc(C3CC(=O)c4ccc(OCc5cn(Cc6ccccc6Cl)nn5)cc4O3)ccc2O1` (stereo not drawn), the Activity result was “Non-Toxic” in the data set on Huh-7; “Dose-Dependent Effect” in the data set on Hepatitis C virus [3]; “Dose-Dependent Effect” in the data set on Hepatitis C virus [4]; “Dose-Dependent Effect” with Hepatitis C virus [5]; 34% in the data set on Hepatitis C virus [8]. Moreover, the result in the data set with Hepatitis C virus [1], in the data set with Hepatitis C virus [2], in the data set on Hepatitis C virus [6] and in the data set with Hepatitis C virus [9] was Active. Moreover, in the data set on Hepatitis C virus [5], the half-maximal inhibitory concentration (IC50) turned out to be 5.29 µM. The result in the data set with Hepatitis C virus [7] was inactive.

Take `CCCCCCCCCn1cc(COc2ccc3c(c2)OC(c2ccc4c(c2)C=CC(C)(C)O4)CC3=O)nn1` (stereo not drawn): the Activity entry in the data set on Huh-7 was “Non-Toxic”.

Take `CC1(C)C=Cc2cc(C3CC(=O)c4ccc(OCc5cn(Cc6ccc(C(F)(F)F)cc6)nn5)cc4O3)ccc2O1` (stereo not drawn): the Activity entry with Huh-7 is “Non-Toxic”.

`CCCCCCn1cc(COc2ccc3c(c2)OC(c2ccc4c(c2)C=CC(C)(C)O4)CC3=O)nn1` (stereo not drawn): in the data set with Huh-7, the Activity entry is reported as “Non-Toxic”. For the same compound, the result in the data set on Hepatitis C virus [1] and with Hepatitis C virus [2] was Active.

On to `CC1(C)C=Cc2cc(C3CC(=O)c4ccc(OCc5cn(Cc6ccc(F)cc6)nn5)cc4O3)ccc2O1` (stereo not drawn), for which the Activity entry was “Non-Toxic” in the data set on Huh-7; “Dose-Dependent Effect” in the data set on Hepatitis C virus [3]; “Dose-Dependent Effect” in the data set with Hepatitis C virus [4]; “Dose-Dependent Effect” in the data set with Hepatitis C virus [5]; 52% with Hepatitis C virus [8]. For the same compound, the result in the data set with Hepatitis C virus [1], in the data set with Hepatitis C virus [2], in the data set on Hepatitis C virus [6] and in the data set with Hepatitis C virus [9] was Active. Also, the IC50 with Hepatitis C virus [5] was determined as 9 µM. The outcome in the data set with Hepatitis C virus [7] was inactive.
